One compound from ChEMBL document CHEMBL3352174, “Identification of a New RXRα Antagonist Targeting the Coregulator-Binding Site” (ACS Med Chem Lett, 2014) can be followed below.

Changes are numbered by the printed parent chain. The source made the active and inactive calls. The calls are words filed in the database; no cut-off is given here.

Assay [1] concerns the target T1, Retinoic acid receptor RXR-alpha (Homo sapiens) (UniProt P19793).
T1 sequence (whole entry): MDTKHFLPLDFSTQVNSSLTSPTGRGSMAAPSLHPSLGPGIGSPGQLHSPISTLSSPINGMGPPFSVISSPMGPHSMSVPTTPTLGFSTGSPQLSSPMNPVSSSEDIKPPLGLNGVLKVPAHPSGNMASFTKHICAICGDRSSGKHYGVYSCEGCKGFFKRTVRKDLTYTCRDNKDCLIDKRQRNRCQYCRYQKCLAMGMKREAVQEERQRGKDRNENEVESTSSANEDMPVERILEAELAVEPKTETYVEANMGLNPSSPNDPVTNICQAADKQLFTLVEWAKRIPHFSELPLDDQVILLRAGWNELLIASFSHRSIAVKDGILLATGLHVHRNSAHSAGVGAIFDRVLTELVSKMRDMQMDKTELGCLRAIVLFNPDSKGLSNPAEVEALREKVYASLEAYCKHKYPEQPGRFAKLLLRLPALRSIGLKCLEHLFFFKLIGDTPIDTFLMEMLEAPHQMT
The assay is described as follows: Antagonist activity against RXRalpha in TNFalpha-stimulated human A549 cells assessed as inhibition of AKT phosphorylation at 5 and 10 uM pre-treated for 24 hrs before TNFalpha addition in presence of RXRalpha siRNA by Western blotting method. Type of assay: cell-based. Put shortly: (§1)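 A549 cells were transfected with RXRα siRNA or control siRNA for 48 h. They were then treated with compound for 24 h, followed by TNFα (20 ng/mL) for 30 min. Lysates were analyzed by Western blot for AKT activation and PARP cleavage.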

For assay [2], the target named is T1, Retinoic acid receptor RXR-alpha (Homo sapiens). The assay is described as follows: Antagonist activity against RXRalpha in human PC3 cells assessed as inhibition of AKT phosphorylation at 5 and 10 uM after 24 hrs by Western blotting method. It counts as cell-based. Particulars: PC-3. (In western blotting, separated proteins are transferred to a membrane and probed.)

The test system of assay [3] is T2, Retinoic acid receptor RXR-alpha (Homo sapiens), P19793 [A272W].
T2 sequence (whole entry): T1 sequence (whole entry) with A272W
The assay is described as follows: Antagonist activity against RXRalpha A272W/F313A mutant (unknown origin) expressed in human HEK293T cells assessed as inhibition of constitutive receptor transactivation at 1 to 10 uM after 18 hrs by luciferase reporter gene based mammalian one-hybrid assay. The note with it: HEK-293T. In general terms: In a reporter assay the amount or activity of a reporter protein is the signal.

Assay [4] concerns the target T3, Estrogen receptor (Homo sapiens) (UniProt P03372).
T3 sequence (whole entry): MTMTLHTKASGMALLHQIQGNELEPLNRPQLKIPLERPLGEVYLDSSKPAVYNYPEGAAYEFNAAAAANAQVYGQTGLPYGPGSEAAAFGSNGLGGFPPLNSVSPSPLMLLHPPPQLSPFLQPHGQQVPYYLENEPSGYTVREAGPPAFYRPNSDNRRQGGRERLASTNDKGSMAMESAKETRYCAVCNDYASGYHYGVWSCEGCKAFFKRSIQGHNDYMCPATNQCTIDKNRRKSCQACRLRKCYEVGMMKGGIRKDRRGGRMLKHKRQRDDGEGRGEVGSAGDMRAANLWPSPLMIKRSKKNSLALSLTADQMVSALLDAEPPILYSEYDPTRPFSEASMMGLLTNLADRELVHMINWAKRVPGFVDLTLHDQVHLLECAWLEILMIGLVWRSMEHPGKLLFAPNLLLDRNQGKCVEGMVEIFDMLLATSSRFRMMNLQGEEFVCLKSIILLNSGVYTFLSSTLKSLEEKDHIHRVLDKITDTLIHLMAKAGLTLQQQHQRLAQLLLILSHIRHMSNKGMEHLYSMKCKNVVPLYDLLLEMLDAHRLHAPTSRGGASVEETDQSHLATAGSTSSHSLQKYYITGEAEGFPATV
The assay is described as follows: Antagonist activity against estrogen receptor ligand binding domain (unknown origin) expressed in human MCF7 cells assessed as inhibition of propyl pyrazole-induced receptor transactivation at 10 uM after 18 hrs by luciferase reporter gene based mammalian one-hybrid assay. Type of assay: cell-based. Put shortly: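 MCF-7 cells co-transfected with pG5-Luc and the pBind-LBD fusion: Nur77, RARγ or ER. Agonists were all-trans-RA 10⁻⁷ M for RARγ and Nur77, and propyl pyrazole triol 10 μM for ER. Compound at 10 μM for 18 h. Dual-luciferase read-out normalized to Renilla. Mean ± SD.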

For assay [5], the target named is Retinoic acid receptor alpha/Retinoid X receptor alpha (Homo sapiens) (UniProt P10276+P19793). The assay is described as follows: Antagonist activity against RXRalpha/RARalpha ligand binding domain (unknown origin) expressed in human HEK293T cells assessed as inhibition of 9-cis-RA/T09-induced receptor transactivation at 2 and 10 uM after 18 hrs by luciferase reporter gene based mammalian one-hybrid assay. Particulars: HEK-293T. It counts as cell-based.

In assay [6] the target is T1, Retinoic acid receptor RXR-alpha (Homo sapiens). The assay can be described thus: Antagonist activity against Myc-tagged RXRalpha ligand binding domain (unknown origin) expressed in human MCF7 cells assessed as inhibition of 9-cis-RA-induced receptor transactivation at 10 uM after 18 hrs by luciferase reporter gene based mammalian one-hybrid assay. Type of assay: cell-based. The gist of the method: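 MCF-7 cells co-transfected with pG5-Luc reporter and pBind-RXRα-LBD. […] Read-out was dual-luciferase, with firefly normalized to Renilla for transfection efficiency. Single-concentration tests used 10 μM. Mean ± SD.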

For assay [7], the system named is A549. The assay can be described thus: Induction of apoptosis in TNFalpha-stimulated human A549 cells assessed as PARP cleavage at 5 and 10 uM pre-treated for 24 hrs before TNFalpha addition by immunoblotting method. It counts as functional, cell-based. Put shortly: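 A549 or HepG2 cells were treated with compound for 24 h, with or without subsequent TNFα (20 ng/mL) for 30 min. Lysates were immunoblotted for PARP cleavage as the apoptosis marker. One of three to five similar experiments shown.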

Assay [8] addresses T1, Retinoic acid receptor RXR-alpha (Homo sapiens). The assay is described as follows: Antagonist activity against RXRalpha in TNFalpha-stimulated human A549 cells assessed as inhibition of AKT phosphorylation at 5 and 10 uM pre-treated for 24 hrs before TNFalpha addition by Western blotting method. It counts as cell-based. The gist of the method: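 A549 or HepG2 cells were exposed to compound for 24 h, then with or without TNFα (20 ng/mL) for 30 min more. Lysates were immunoblotted for AKT activation. One of three to five similar experiments shown.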

Assay [9] relates to A549. The assay can be described thus: Induction of apoptosis in TNFalpha-stimulated human A549 cells assessed as PARP cleavage at 5 and 10 uM pre-treated for 24 hrs before TNFalpha addition in presence of RXRalpha siRNA by immunoblotting method. It counts as functional, cell-based. Put shortly:
as §1

For `Cc1cc(=O)oc2c(/C=N/NC(=O)CSc3nc4ccccc4s3)c(O)ccc12`, the inhibition entry in [1], in assay [4] and in assay [5] was “inactive” throughout. The inhibition entry in assay [2], in assay [6] and in assay [8] was “Active” each time. Besides, the inhibition entry in assay [3] was “Dose-dependent effect”. Also, in the assay with A549 [7], the outcome was Active. The outcome in the assay with A549 [9] was inactive.
